Bioassay records (PubChem BioAssay)
This is a sample that favours compounds with a hit; in the whole collection about 4.4% have one here.
GRIN3A LBD mod = modulators (binders) of human NR3A ligand-binding domain; NR3A LBD differential scanning fluorimetry, Tm shift; 0% = protein alone, 100% = glycine-bound protein; Tm shift relative to glycine control, % at 25 µM; 340,000 tested, 2.5% active; AID 1259313;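 active means melting temperature shift of at least 10% of the positive control shift, at one fixed dose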
MPTP inh = inhibitors of mitochondrial permeability transition pore | 360,000 tested, 1.4% active | inhibition, % at 10 µM | isolated mouse mitochondria, Ca2+ swelling absorbance, 30 min;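 active means inhibition of 50% or more, scaled per plate between neutral and stimulator controls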
SENP1 inh = inhibitors of human SENP1 SUMO protease catalytic domain. inhibition, % at 10 µM. Q9P0U3. AID 624204. 360,000 tested, 0.21% active. recombinant SENP1 catalytic domain, CyPet-SUMO1-YPet FRET cleavage;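 active means inhibition at least 30% at 10 µM, raw YFP signal under a set limit, fluorescence ratio 0.5 to 1.5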
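Compound: 10 µM single point, 0.5% DMSO; Test system: hSENP1 catalytic domain, recombinant; Timing: 50 min reaction at room temperature; Technique: FRET, CFP and YFP emission; Control set: no-enzyme wells low, DMSO-plus-enzyme wells high control.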
EBI2 block = blocks human EBI2 receptor beta-arrestin signaling; EBI2 beta-arrestin recruitment, luminescence, 7a,25-OHC stimulated; AID 651636; P32249; 360,000 tested, 0.81% active; inhibition, % at 5 µM; in the data active means inhibition above about 38%;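 further: enzyme fragment complementation signal reports receptor beta-arrestin coupling in cells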
Target sequence (P32249 whole entry, looked up, the tested form may be a part): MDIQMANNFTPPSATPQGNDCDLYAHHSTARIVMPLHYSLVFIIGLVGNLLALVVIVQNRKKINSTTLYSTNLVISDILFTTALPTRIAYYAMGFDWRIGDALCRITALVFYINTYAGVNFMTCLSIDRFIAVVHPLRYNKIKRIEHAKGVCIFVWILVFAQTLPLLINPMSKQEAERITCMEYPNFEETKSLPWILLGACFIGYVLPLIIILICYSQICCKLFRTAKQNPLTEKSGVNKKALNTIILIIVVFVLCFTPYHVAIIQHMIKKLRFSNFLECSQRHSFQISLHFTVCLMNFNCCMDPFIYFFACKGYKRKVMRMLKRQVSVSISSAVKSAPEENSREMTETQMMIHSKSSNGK
EBI2 conf = EBI2 (human) antagonism, single concentration confirmation | shares compounds with EBI2 block | AID 651997 | inhibition, % at 5 µM | 2,400 tested, 29% active | EBI2 beta-arrestin luminescence, 7a,25-OHC antagonism;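 active means inhibition of at least 50%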
EBI2 ag = activates EBI2, counter-screen for EBI2 antagonists. 2,400 tested, under 10 active. EBI2-expressing cells, agonist mode, luminescence, 60 min; 0% vehicle, 100% 7α,25-dihydroxycholesterol control. activation, % at 5 µM. shares compounds with EBI2 block;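 active means activation of at least 50%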
bGal counter = counter-screen for EBI2 antagonists: E. coli beta-galactosidase inhibition; shares compounds with EBI2 block; purified beta-galactosidase, luminescent Galacton Star, 15 min; inhibition, % at 5 µM; 2,400 tested, 1% active;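 active means replicate-average signal at least 3 plate SD below neutral wells, shown as high inhibition, flagging enzyme-inhibiting false positives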;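 further: higher means stronger loss of beta-gal luminescence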
Numbers stand for hits.

CCc1ccc(S(=O)(=O)Nc2c(C)n(C)n(-c3ccccc3)c2=O)cc1 was read as GRIN3A LBD mod inactive, MPTP inh inactive, SENP1 inh inactive and EBI2 block inactive.
Screening CC(C)C[C@H]1CNC(=S)N1C[C@H]1CCCN1C[C@H](CC(C)C)N1C[C@H](Cc2ccc(O)cc2)N(CC2CCCCCC2)C1=S returned MPTP inh inactive, SENP1 inh inactive, EBI2 block 59.8, EBI2 conf inactive, EBI2 ag inactive and bGal counter inactive.
O=C(O)c1ccc(S(=O)(=O)Nc2cccc(CP(=O)(c3ccccc3)c3ccccc3)c2)cc1 was read as GRIN3A LBD mod inactive, MPTP inh inactive, SENP1 inh inactive and EBI2 block inactive.
`CNC(=S)N1N=C(c2ccc(Br)cc2)CC1c1ccc(OC)cc1` (centres undefined) gave GRIN3A LBD mod inactive, MPTP inh inactive, SENP1 inh inactive, EBI2 block 88.0, EBI2 conf 86.7, EBI2 ag inactive and bGal counter inactive.
`COc1ccccc1N1CCN(C(=O)c2ccc3[nH]c4c(c3c2)CC(C)CC4)CC1` (centres undefined) gave GRIN3A LBD mod inactive, MPTP inh inactive, SENP1 inh inactive and EBI2 block inactive.
`CCN(CC)CCCNC(=O)/C=C/C(=O)O` gave GRIN3A LBD mod inactive, MPTP inh inactive, SENP1 inh inactive and EBI2 block inactive.
O=C(NC1CC(=O)N(c2ccc(Cl)cc2)C1)N1CCN(C(=O)c2ccco2)CC1 (centres undefined) was read as GRIN3A LBD mod inactive, MPTP inh inactive, SENP1 inh inactive, EBI2 block 66, EBI2 conf inactive, EBI2 ag inactive and bGal counter inactive.
Cc1ccc(C(=O)Nn2cnc3scc(-c4cccs4)c3c2=O)c(O)c1 was read as GRIN3A LBD mod inactive, MPTP inh inactive, SENP1 inh inactive and EBI2 block inactive.
CCc1ccc(N2CC(C(=O)Nc3ccc(S(=O)(=O)N4CCOCC4)cc3)CC2=O)cc1 (centres undefined) was read as GRIN3A LBD mod inactive, MPTP inh inactive, SENP1 inh inactive, EBI2 block 52, EBI2 conf inactive, EBI2 ag inactive and bGal counter inactive.
For O=C(CSc1nnc(-c2ccncc2)n1Cc1ccccc1)NCCc1ccccc1 the results were GRIN3A LBD mod inactive, MPTP inh inactive, SENP1 inh inactive, EBI2 block 52.9, EBI2 conf inactive, EBI2 ag inactive and bGal counter inactive.
`Fc1ccc(CN2CC[C@H]3C=CCc4cccc(c43)C2)cc1` gave GRIN3A LBD mod inactive, MPTP inh inactive, SENP1 inh inactive and EBI2 block inactive.
`COCCNC(=O)c1cccc(OC2CCN(Cc3cccc(SC)c3)CC2)c1` gave GRIN3A LBD mod inactive, MPTP inh inactive, SENP1 inh inactive and EBI2 block inactive.
Screening CCc1ccc(NC(=S)Nc2cccc3cnccc23)cc1 returned GRIN3A LBD mod inactive, MPTP inh inactive, SENP1 inh inactive, EBI2 block 50.4, EBI2 conf inactive, EBI2 ag inactive and bGal counter inactive.
`COc1cc(/C=C/C(=O)OCC(=O)c2c(N)n(C)c(=O)n(C)c2=O)ccc1OC(F)F` gave GRIN3A LBD mod inactive, MPTP inh inactive, SENP1 inh inactive and EBI2 block inactive.
`CN1C[C@@H]2C(c3ccc(C(F)(F)F)cc3)C3(c4cccnc4)CC2(C3)[C@H]1c1ccccc1` (some centres undefined) gave GRIN3A LBD mod inactive, MPTP inh inactive, SENP1 inh inactive and EBI2 block inactive.
For C/C=C(/C)C(=O)Nc1cccc(C2=NOC3(C2)C[C@@H](C(N)=O)N(C(=O)CCCCC)C3)c1 (some centres undefined) the results were GRIN3A LBD mod inactive, MPTP inh inactive, SENP1 inh inactive and EBI2 block inactive.
`S=C1NC[C@H](CC2CCCCC2)N1CCc1cccc2ccccc12` gave GRIN3A LBD mod inactive, MPTP inh inactive, SENP1 inh inactive, EBI2 block 51, EBI2 conf inactive, EBI2 ag inactive and bGal counter inactive.
Screening Cc1ccc(N2CC(C(=O)Nc3ccc(S(=O)(=O)NCC4CCCO4)cc3)CC2=O)cc1 (centres undefined) returned GRIN3A LBD mod inactive, MPTP inh inactive, SENP1 inh inactive, EBI2 block 51, EBI2 conf inactive, EBI2 ag inactive and bGal counter inactive.
